# Assay results taken from PMC11740227 (FASEB journal : official publication of the Federation of …, 2023).
# Tests used:
# Molt4E6 cells [1] = assay: Cell death by trypan blue exclusion in Molt4E6 cells; assay type: cell-based, human; conditions: for cell death: Molt4E6 cells, 24 h of treatment
# Molt4E6 cells [2] = assay: Caspase activation by Western blot in Molt4E6 cells; assay type: cell-based, human; conditions: 6 h of treatment
# [3] = assay type: in vitro ADME; conditions: mouse
# [4] = tested on: mouse Trp53KO thymic lymphoma cells; assay: Sphingolipid levels in cultured cells by LC MS/MS; assay type: cell-based; conditions: PF543 0.5 μM
# WT mice [5] = assay: Tolerability of IP dosing in the PK study; assay type: in vivo; conditions: 100 mg/kg IP
# [6] = tested on: lymphocytes isolated from WT thymus; assay: Viability of WT lymphocytes; assay type: cell-based, mouse
# [7] = tested on: mouse Trp53KO thymic lymphoma cells; assay: Proliferation, viability and cell death of cultured thymic lymphoma cells; assay type: cell-based
# [8] = Pharmacokinetics of PF543 in wildtype mice, IP dosing; assay type: in vivo, mouse; conditions: after IP administration in mice
# S1P levels in blood = assay: Blood sphingolipid analysis by LC MS/MS after PF543 administration; assay type: in vivo, mouse; conditions: 10 mg/kg of body weight, 2 h after IP injection, vs vehicle
# Trp53KO thymic lymphoma [9] = assay: Cleaved caspase 3 immunohistochemistry of tumor tissue; assay type: in vivo, mouse; conditions: Trp53KO mice, day 10 after treatment initiation, compared to vehicle
# How it was run: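 Male Trp53KO mice with ultrasound-detected thymic lymphoma (100–150 mm3) received vehicle or test compound, 10 mg/kg IP twice daily (suspension in 1% HPMC/PBS), and tumors were taken at day 10. Sections were stained overnight at 4°C with anti-cleaved caspase-3 (1:200), then biotinylated anti-rabbit, DAB/H2O2 and hematoxylin counterstain. Positive cells counted in ten 20× fields per sample, expressed per mm2; three mice per condition.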
# WT mice [10] = conditions: mouse, in vivo, ip, 10 mg/kg
# Trp53KO thymic lymphoma [11] = assay: Thymic lymphoma growth in Trp53KO mice by ultrasound imaging; assay type: in vivo, mouse; conditions: 10 mg/kg BID IP for 10 days, compared to vehicle
# Jurkat cells = assay: Cell death by trypan blue exclusion in Jurkat cells with Bak knockdown; assay type: cell-based, human; conditions: Jurkat sgRNA BakA and BakB vs control cells, 24 h of treatment
compound,measurement,setting,value
CCCC[C@@H](C)[C@@H](OC(=O)C[C@@H](CC(=O)O)C(=O)O)[C@H](C[C@@H](C)C[C@H](O)CCCC[C@@H](O)C[C@H](O)[C@H](C)N)OC(=O)C[C@@H](CC(=O)O)C(=O)O [FB1],protection from Sph-induced cell death,"Molt4E6 cells [1]; FB1 25 μM pre-treatment 1 h, then 3 μM D-erythro-Sph, 24 h",did not protect
CCCCCCCCCCCCC/C=C/[C@H](O)[C@H](N)CO [L-erythro-Sph],cell death,Molt4E6 cells [1],did not induce cell death
same,caspase activation,Molt4E6 cells [2],did not induce cell death or caspase activation
Cc1cc(CS(=O)(=O)c2ccccc2)cc(OCc2ccc(CN3CCC[C@@H]3CO)cc2)c1 [PF543],plasma protein binding,[3],94 % bound
same,Sph levels in cells,[4],significantly increased
same,total Cer levels in cells,[4],significantly increased
same,tolerability of IP dosing,WT mice [5],not tolerated
same,cell viability over time,[6],did not affect cell viability
same,proliferation over time,"[7]; PF543 0.5 μM, low-serum medium, counted every day for 4 days, CCK-8 at day 2",significantly decreased
same,cell death,[7]; Trp53KO thymic lymphoma cells treated with PF543,resulted in cell death
same,survival of cells in culture,[7]; mouse Trp53KO lymphoma cells,reduced survival
same,half-life (T1/2),[8],~ 4 h
same,S1P levels in blood,S1P levels in blood,decreased
same,number of cleaved caspase 3 positive cells in tumor samples,Trp53KO thymic lymphoma [9],significantly higher
same,liver function (liver enzymes in blood),WT mice [10],did not significantly impact
same,number of total white cells and lymphocytes in blood,WT mice [10],no decrease
same,tumor growth (tumor size by ultrasound),Trp53KO thymic lymphoma [11],significant inhibition
"CCCCCCCCCCCCC/C=C/[C@@H](O)[C@@H](N)CO [Sph, sphingosine]",cell death,Molt4E6 cells [1],caused cell death
same,Sph-induced cell death after knockdown of Bak,Jurkat cells,significantly protected
same,caspase activation,Molt4E6 cells [2],activation of caspases
ZVAD,protection from PF543-induced cell death,"[7]; pan-caspase inhibitor with PF543, Trp53KO thymic lymphoma cells",partially protected
same,inhibition of Sph-induced cell death,"Molt4E6 cells [1]; ZVAD 40 μM pre-treatment 1 h, then 3 μM D-erythro-Sph, 24 h",significantly inhibited
